Laboratory results reported in ChEMBL document CHEMBL1125314, “Synthesis and evaluation of 2-pyridinone derivatives as HIV-1 specific reverse transcriptase inhibitors. 1. Phthalimidoalkyl and -alkylamino analogues” (J Med Chem, 1992).

Key:
[1] = molecular target: Human immunodeficiency virus type 1 reverse transcriptase (Human immunodeficiency virus 1, UniProt Q72547); assay: Inhibition of HIV-1 reverse transcriptase.
[2] = The compound was tested for hydrolysis rate at pH 7; type: ADME; settings: buffer
Summary of the method: (§1)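 Aqueous hydrolysis of the (aminomethyl)phthalimides followed at pH 7, 8.2 (the pH used for the RT enzyme measurements) and 9.0. Results are expressed as the observed rate constant k_obs in units of 10⁻³ min⁻¹.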

[3] = The compound was tested for hydrolysis rate at pH 8.2; type: ADME; settings: buffer; summary of the method: as §1
[4] = The compound was tested for hydrolysis rate at pH 9; type: ADME; settings: buffer; summary of the method: as §1

SMILES | IC50 [1] | k obs [2] | k obs [3] | k obs [4]
CCc1cc(CN2C(=O)c3ccccc3C2=O)c(=O)[nH]c1C | 26.5 µM |  |  | 
CCC1=C(C)NC(OC)C(CCN2C(=O)c3ccccc3C2=O)=C1 (stereo not given) | 6.2 µM |  |  | 
CCc1nc(O)c(NCN2C(=O)c3ccccc3C2=O)cc1C | 0.887 µM | 0.00722 min⁻¹ | 0.01001 min⁻¹ | 0.03627 min⁻¹
O=C1c2ccccc2C(=O)N1CNc1cccnc1O | 1.66 µM | 0.00085 min⁻¹ | 0.0039 min⁻¹ | 0.02417 min⁻¹
CCC1=C(C)NC(OC)C(C(O)CN2C(=O)c3ccccc3C2=O)=C1 (stereo not given) | > 300 µM |  |  | 
CCc1cc(NCCN2C(=O)c3ccccc3C2=O)c(=O)[nH]c1C | 45 µM |  |  | 
CCC1=C(C)NC(OC)C(CCCN2C(=O)c3ccccc3C2=O)=C1 (stereo not given) | > 300 µM |  |  | 
CCc1cc(NCN2C(=O)c3ccccc3C2=O)c(O)nc1C |  | 0.00624 min⁻¹ | 0.0101 min⁻¹ | 0.0243 min⁻¹
Cc1cc(NCN2C(=O)c3ccccc3C2=O)c(O)nc1C | 0.218 µM |  |  | 
CCCc1cc(NCN2C(=O)c3ccccc3C2=O)c(=O)[nH]c1C | 0.058 µM |  |  | 
CCC1=C(C)NC(OC)C(C(=O)CN2C(=O)c3ccccc3C2=O)=C1 (stereo not given) | > 300 µM |  |  | 
CCc1cc(CCCN2C(=O)c3ccccc3C2=O)c(O)nc1C | 210 µM |  |  | 
CCc1cc(C(O)CN2C(=O)c3ccccc3C2=O)c(O)nc1C (stereo not given) | > 300 µM |  |  | 
CCc1cc(C(=O)CN2C(=O)c3ccccc3C2=O)c(=O)[nH]c1C | > 300 µM |  |  | 
CCc1cc(NCCCN2C(=O)c3ccccc3C2=O)c(=O)[nH]c1C | 190 µM |  |  | 
CCC1=C(C)NC(OC)C(CN2C(=O)c3ccccc3C2=O)=C1 (stereo not given) | 16 µM |  |  | 
CCCCc1cc(NCN2C(=O)c3ccccc3C2=O)c(O)nc1C | 0.128 µM |  |  | 
O=C1c2ccccc2C(=O)N1CNc1cc2c(nc1O)CCCC2 | 3.7 µM | 0.00777 min⁻¹ | 0.013 min⁻¹ | 0.03678 min⁻¹
O=C1c2ccccc2C(=O)N1CCc1cccnc1O | > 300 µM |  |  | 
CCc1cc(/C=C/N2C(=O)c3ccccc3C2=O)c(=O)[nH]c1C | 54 µM |  |  | 
Cc1ccc(NCN2C(=O)c3ccccc3C2=O)c(=O)[nH]1 | 8.1 µM | 0.00424 min⁻¹ | 0.0073 min⁻¹ | 0.027 min⁻¹
